Assay results from different studies.
Protocols differ between the studies behind these lines.
ERBB2: Receptor tyrosine-protein kinase erbB-2 (ERBB2, Homo sapiens, UniProt P04626)

C=CC(=O)N1CCC(COCC(=O)N2CCN(c3nc(-c4cnc(N)nc4C(F)F)nc(N4CCOC[C@@H]4C)n3)CC2)CC1 — remaining binding (Mitogen-activated protein kinase kinase kinase 2 (MAP3K2, Homo sapiens, UniProt Q9Y2U5); binding, competition with immobilised ligand; 1 µM): 97%
COc1cc(-c2cncc3c2CN(C)Cc2cc(N4CCNCC4)ccc2-3)cc(OC)c1OC — remaining activity (ERBB2; enzyme activity, inhibitor; 1 µM): 106%
C=CC(=O)N1CCCN(C(=O)c2cc(Sc3cnc(NC(=O)C4CC4)s3)c(C)cc2OC)C[C@H]1C — inhibition (Tyrosine-protein kinase ITK/TSK (ITK, Homo sapiens, UniProt Q08881); enzyme activity, inhibitor; 1 µM): > 95%
CN(C)C/C=C/C(=O)Nc1cc2c(Nc3ccc(F)c(Cl)c3)ncnc2cc1O[C@H]1CCOC1 — inhibition (ERBB2; cell-free assay, competition with immobilised ligand; 10 µM): ~100%
O=C(O)CNc1cccc(CN(Cc2ccc(-n3cccn3)cc2)S(=O)(=O)c2cccnc2)n1 — inhibition (Carbonic anhydrase 1 (CA1, Homo sapiens, UniProt P00915); enzyme activity, inhibitor; 10 µM): 0%
Cc1cc([C@@H](C)Nc2ccccc2C(=O)O)c2nc(N3CCC(F)(F)CC3)c(C#N)c(=O)n2c1 — remaining binding (Tyrosine-protein kinase ABL1, phosphorylated (ABL1, Homo sapiens, UniProt P00519); binding, competition with immobilised ligand; 1 µM): 100%
CNc1ncc2c(/C=C/C(=O)N3CCC(OC)CC3)nn(Cc3cccc(C(F)(F)F)c3)c2n1 — remaining activity (Tyrosine-protein kinase ABL1 (ABL1, Homo sapiens, UniProt P00519); enzyme activity, inhibitor, radiometric; 1 µM): 92%
O=C(COP(=O)(O)O)[C@@H](O)[C@H](O)[C@H](O)COP(=O)(O)O — ΔTm (Son of sevenless homolog 1 (SOS1, Homo sapiens, UniProt Q07889); thermal stability; 5 mM, lysate): -6.2 °C
CC(C)OC(=O)CNc1cccc(CN(Cc2ccc(-n3cccn3)cc2)S(=O)(=O)c2cccnc2)n1 — inhibition (Alpha-2A adrenergic receptor (ADRA2A, Homo sapiens, UniProt P08913); ligand displacement, radioligand; 10 µM): 4%
CCc1nn(C)c2nc(-c3ccc(C(=O)O)cc3)nc(NCc3ccc(F)cc3)c12 — inhibition (cGMP-dependent 3',5'-cyclic phosphodiesterase (PDE2A, Homo sapiens, UniProt O00408); enzyme activity, inhibitor, radiometric; 10 µM): 35.7%
